For data set [1], the system named is Staphylococcus aureus. As to the kind of experiment: Antibacterial activity against Staphylococcus aureus MRSA198 clinical isolate-1 measured after 18 to 20 hrs by microbroth dilution method. The data set is classed as functional. The settings on record: MRSA198 isolate-1. (In broth dilution the organism is exposed to a series of concentrations in liquid medium.)

A short description of data set [2]: Cytotoxicity against mouse RAW264.7 cells assessed as growth inhibition at 50 ug/mL after 120 hrs by MTT assay relative to control. The data set is classed as cell-based. The settings on record: read-out: GI. In outline: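 RAW 264.7 mouse macrophages were seeded at 25,000 cells/well and left to attach overnight. Compound in DMSO was added from a 200× concentrate, in duplicate wells, to a 50 μg/mL test level; DMSO served as control. Exposure 120 h at 37°C in 5% CO₂. MTT (4 mg/mL in PBS) was added for 4 h, formazan dissolved in DMSO, and absorbance read at 560 nm. Viability expressed as % of untreated cells, mean ± SE of at least three independent experiments.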
In general terms: Formazan colour is commonly taken as a measure of viable cells.

Another data set deals with Aspergillus niger. Kind of data set: Antifungal activity against Aspergillus niger ATCC 439 measured after 72 hrs by agar dilution method. The data set is classed as functional. The settings on record: ATCC 439, 72 h. In outline: (§1)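 Agar dilution on Sabouraud dextrose agar, with compounds at […] to 0.78 μM in twofold steps. Fungal suspensions at 10 CFU/mL as printed were applied to the compound-containing plates. Incubation at 35°C; MIC read after 72 h. Three experiments.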
Background: Agar dilution tests growth on a series of plates holding different concentrations.

The next data set has as its system Escherichia coli. Kind of data set: Antibacterial activity against Escherichia coli ATCC 25922 measured after 18 to 20 hrs by microbroth dilution method. The data set is classed as functional. The essentials: (§2)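 Inoculum from a 4–6-h broth adjusted to 0.5 McFarland, final 5 × 10⁵ CFU/mL. Incubation at 35°C for 18–20 h. MIC taken as the lowest concentration giving complete inhibition of visible growth; three experiments.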

The test system of data set [3] is Staphylococcus aureus. Kind of data set: Antibacterial activity against Staphylococcus aureus MRSA198 clinical isolate-3 measured after 18 to 20 hrs by microbroth dilution method. The data set is classed as functional. The following applies: MRSA198 isolate-3.
The test system of data set [4] is Staphylococcus aureus. Kind of data set: Antibacterial activity against Staphylococcus aureus MRSA198 clinical isolate-2 measured after 18 to 20 hrs by microbroth dilution method. The data set is classed as functional. The following applies: MRSA198 isolate-2.
Data set [5] relates to Staphylococcus aureus. Kind of data set: Antibacterial activity against Staphylococcus aureus ATCC 11632 after 18 to 20 hrs by microbroth dilution method. The data set is classed as functional. In outline:
as §2

Data set [6] has as its system Staphylococcus epidermidis. As to the kind of experiment: Antibacterial activity against Staphylococcus epidermidis ATCC 12228 after 18 to 20 hrs by microbroth dilution method. The data set is classed as functional. In outline:
as §2

The next data set has as its system Aspergillus flavus. Kind of data set: Antifungal activity against Aspergillus flavus ATCC 204304 measured after 72 hrs by agar dilution method. The data set is classed as functional. The following applies: ATCC 204304, 72 h. The essentials:
as §1

The subject of the next data set is Pseudomonas aeruginosa. As to the kind of experiment: Antibacterial activity against Pseudomonas aeruginosa […] measured after 18 to 20 hrs by microbroth dilution method. The data set is classed as functional. The essentials:
as §2

Another data set relates to Saccharomyces cerevisiae. As to the kind of experiment: Antifungal activity against Saccharomyces cerevisiae SH 20 after 72 hrs by agar dilution method. The settings on record: SH 20, 72 h. The data set is classed as functional. The essentials: as §1
In a further data set the test system is Candida albicans. Kind of data set: Antifungal activity against Candida albicans ATCC 7754 after 72 hrs by agar dilution method. The data set is classed as functional. The settings on record: ATCC 7754, 72 h. In outline: as §1
The subject of another data set is Klebsiella pneumoniae. As to the kind of experiment: Antibacterial activity against measured after Klebsiella pneumoniae ATCC 4352 measured after 18 to 20 hrs by microbroth dilution method. The data set is classed as functional. The essentials:
as §2

The subject of the next data set is Salmonella typhimurium. As to the kind of experiment: Antibacterial activity against Salmonella typhimurium ATCC 14028 measured after 18 to 20 hrs by microbroth dilution method. The data set is classed as functional, Salmonella enterica subsp. enterica serovar Typhimurium. The following applies: Salmonella enterica. In outline: as §2
Another data set deals with Bacillus subtilis. As to the kind of experiment: Antibacterial activity against Bacillus subtilis ATCC 11774 after 18 to 20 hrs by microbroth dilution method. The data set is classed as functional. The essentials: as §2

≈ marks a conversion by molar mass, not a printed value.

For orientation: MIC means the lowest concentration found to suppress growth. A higher MIC goes with weaker potency.

`CC(=O)OC[C@H]1O[C@@H](n2cc(COc3ccc4c(c3)OC(N)=C(C#N)C4c3ccc(Br)cc3)nn2)[C@H](OC(C)=O)[C@@H](OC(C)=O)[C@@H]1OC(C)=O` (stereo partly drawn): the MIC in the data set with Staphylococcus aureus [1] turned out to be 12.5 µM (≈ 9.43 µg/mL); against Aspergillus niger it was 3.12 µM (≈ 2.35 µg/mL); in the data set on Escherichia coli it was 100 µM (≈ 75.5 µg/mL); against Staphylococcus aureus [3] it was 12.5 µM (≈ 9.43 µg/mL); against Staphylococcus aureus [4] it was 12.5 µM (≈ 9.43 µg/mL); against Staphylococcus aureus [5], 25 µM (≈ 18.9 µg/mL). For the same compound, the MIC in data set [6] amounted to 100 µM (≈ 75.5 µg/mL); against Aspergillus flavus, 200 µM (≈ 151 µg/mL); in the data set with Pseudomonas aeruginosa, 25 µM (≈ 18.9 µg/mL); in the data set with Saccharomyces cerevisiae it was 1.56 µM (≈ 1.18 µg/mL); against Candida albicans it was 3.12 µM (≈ 2.35 µg/mL); with Klebsiella pneumoniae, 200 µM (≈ 151 µg/mL). The MIC in the data set with Salmonella typhimurium and with Bacillus subtilis was 200 µM (≈ 151 µg/mL) in each case. In addition, the inhibition at 120 h, 50 ug/mL in [2] was 25.3%.
With `COc1cccc(C2C(C#N)=C(N)Oc3cc(OCc4cn([C@@H]5O[C@H](COC(C)=O)[C@@H](OC(C)=O)[C@H](OC(C)=O)[C@H]5OC(C)=O)nn4)ccc32)c1OC` (stereo partly drawn), the minimum inhibitory concentration (MIC) in the data set on Staphylococcus aureus [1] came to 12.5 µM (≈ 9.2 µg/mL); in the data set on Aspergillus niger it was 25 µM (≈ 18.4 µg/mL); with Escherichia coli, 200 µM (≈ 147 µg/mL); in the data set on Staphylococcus aureus [3], 12.5 µM (≈ 9.2 µg/mL); against Staphylococcus aureus [4], 12.5 µM (≈ 9.2 µg/mL); with Staphylococcus aureus [5], 12.5 µM (≈ 9.2 µg/mL). For the same compound, the MIC in data set [6] came out at 25 µM (≈ 18.4 µg/mL); in the data set with Aspergillus flavus, 25 µM (≈ 18.4 µg/mL); in the data set with Pseudomonas aeruginosa, 12.5 µM (≈ 9.2 µg/mL); in the data set with Saccharomyces cerevisiae it was 200 µM (≈ 147 µg/mL); with Candida albicans it was 100 µM (≈ 73.6 µg/mL); against Klebsiella pneumoniae, 25 µM (≈ 18.4 µg/mL). For the same compound, the MIC in the data set with Salmonella typhimurium and with Bacillus subtilis was 12.5 µM (≈ 9.2 µg/mL) in each case. In addition, the inhibition at 120 h, 50 ug/mL in [2] came to 31.1%.
With `CC(=O)OC[C@H]1O[C@@H](n2cc(COc3ccc4c(c3)OC(N)=C(C#N)C4c3cccc([N+](=O)[O-])c3)nn2)[C@H](OC(C)=O)[C@@H](OC(C)=O)[C@@H]1OC(C)=O` (stereo partly drawn), the MIC against Staphylococcus aureus [1] worked out at 1.56 µM (≈ 1.12 µg/mL); with Aspergillus niger it was 12.5 µM (≈ 9.01 µg/mL); against Escherichia coli it was 50 µM (≈ 36 µg/mL); against Staphylococcus aureus [3] it was 3.12 µM (≈ 2.25 µg/mL); with Staphylococcus aureus [4], 6.25 µM (≈ 4.5 µg/mL); against Staphylococcus aureus [5], 3.12 µM (≈ 2.25 µg/mL). Further, the MIC in data set [6] is 400 µM (≈ 288 µg/mL); against Aspergillus flavus, 50 µM (≈ 36 µg/mL); against Pseudomonas aeruginosa, 12.5 µM (≈ 9.01 µg/mL); against Saccharomyces cerevisiae, 6.25 µM (≈ 4.5 µg/mL); in the data set with Candida albicans, 200 µM (≈ 144 µg/mL); with Salmonella typhimurium, 400 µM (≈ 288 µg/mL). This compound yielded an MIC with Bacillus subtilis of 50 µM (≈ 36 µg/mL). Further, the inhibition at 120 h, 50 ug/mL in data set [2] was found to be 15.6%.
On to `COc1ccc(C2C(C#N)=C(N)Oc3cc(OCc4cn([C@@H]5O[C@H](COC(C)=O)[C@@H](OC(C)=O)[C@H](OC(C)=O)[C@H]5OC(C)=O)nn4)ccc32)cc1` (stereo partly drawn), for which the MIC against Staphylococcus aureus [1] was found to be 12.5 µM (≈ 8.82 µg/mL); against Aspergillus niger, 200 µM (≈ 141 µg/mL); in the data set with Escherichia coli, 200 µM (≈ 141 µg/mL); against Staphylococcus aureus [3] it was 12.5 µM (≈ 8.82 µg/mL); against Staphylococcus aureus [4], 12.5 µM (≈ 8.82 µg/mL); in the data set on Staphylococcus aureus [5] it was 25 µM (≈ 17.6 µg/mL). For the same compound, the MIC turned out to be 200 µM (≈ 141 µg/mL) in [6]; 12.5 µM (≈ 8.82 µg/mL) against Aspergillus flavus; 100 µM (≈ 70.6 µg/mL) in the data set with Pseudomonas aeruginosa; 12.5 µM (≈ 8.82 µg/mL) in the data set with Saccharomyces cerevisiae; 1.56 µM (≈ 1.1 µg/mL) against Candida albicans; 1.56 µM (≈ 1.1 µg/mL) in the data set with Salmonella typhimurium. The compound also yielded a minimum inhibitory concentration (MIC) against Bacillus subtilis of 12.5 µM (≈ 8.82 µg/mL). Moreover, in data set [2], the inhibition at 120 h, 50 ug/mL is 29.6%.
Turning to `CC(=O)OC[C@H]1O[C@@H](n2cc(COc3ccc4c(c3)OC(N)=C(C#N)C4c3ccc(Cl)cc3)nn2)[C@H](OC(C)=O)[C@@H](OC(C)=O)[C@@H]1OC(C)=O` (stereo partly drawn), the MIC against Staphylococcus aureus [1] was 200 µM (≈ 142 µg/mL); against Aspergillus niger, 50 µM (≈ 35.5 µg/mL); against Escherichia coli it was 1.56 µM (≈ 1.11 µg/mL); with Staphylococcus aureus [3], 100 µM (≈ 71 µg/mL); against Staphylococcus aureus [4], 200 µM (≈ 142 µg/mL); in the data set on Staphylococcus aureus [5], 50 µM (≈ 35.5 µg/mL). Moreover, the MIC in [6] was 200 µM (≈ 142 µg/mL); in the data set with Aspergillus flavus it was 25 µM (≈ 17.8 µg/mL); in the data set with Pseudomonas aeruginosa it was 3.12 µM (≈ 2.22 µg/mL); against Saccharomyces cerevisiae, 1.56 µM (≈ 1.11 µg/mL); in the data set on Candida albicans, 6.25 µM (≈ 4.44 µg/mL); in the data set on Klebsiella pneumoniae, 12.5 µM (≈ 8.88 µg/mL). In addition, the results for the MIC with Salmonella typhimurium and with Bacillus subtilis were 12.5 µM (≈ 8.88 µg/mL) and 400 µM (≈ 284 µg/mL), respectively. For the same compound, in [2], the inhibition at 120 h, 50 ug/mL was 25.1%.

Source of the values: ChEMBL document CHEMBL4390647, “Efficient click chemistry towards novel 1H-1,2,3-triazole-tethered 4H-chromene-d-glucose conjugates: Design, synthesis and evaluation of in vitro antibacterial, MRSA and antifungal activities” (Eur J Med Chem, 2019).
